This passage reports IC50 and selectivity ratio results from ChEMBL document CHEMBL4480436, “Lead optimization of selective tubulin inhibitors as anti-trypanosomal agents” (Bioorg Med Chem, 2019).

The subject of one series is HEK293. Briefly: Cytotoxicity against HEK293 cells after 48 hrs by MTT assay. The class given is cell-based. The conditions noted are these: Homo sapiens, HEK293, 48 h. A digest of the protocol: (§1)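 Cells kept in RPMI1640 with 10% heat-inactivated FBS, 2 mM L-glutamine, 1 mM pyruvate, pen-strep, 37 °C, 5% CO2. 3000 cells/well seeded 24 h, then exposed to graded concentrations (DMSO ≤0.1% final) for 48 h. Then 0.5 mg/mL MTT 3 h at 37 °C, DMSO solubilization, absorbance 570 nm. Quadruplicate data fitted to dose–response curves for IC50.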
Background: Formazan colour is commonly taken as a measure of viable cells.

The test system of another series is RAW264.7. Briefly: Cytotoxicity against mouse RAW264.7 cells after 48 hrs by MTT assay. The class given is cell-based. The conditions noted are these: RAW264.7, 48 h. The procedure, abridged:
as §1

The test system of series [1] is Trypanosoma brucei brucei. Description: Antiparasitic activity against Trypanosoma brucei brucei Lister 427 assessed as reduction in parasite viability after 48 hrs by MTS assay. Conditions: Lister 427, 48 h. The series is classed as functional, organism-based. The procedure, abridged:
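Bloodstream-form Lister 427 grown in HMI-9 with 10% FBS, 37 °C, 7.5% CO2. 5000 cells/well exposed to graded concentrations with 0.1% DMSO for 48 h at 37 °C. MTS/PMS reagent then added, 3 h at 37 °C, formazan read at 490 nm. Quadruplicate data normalized and fitted to dose–response curves for IC50 (Mean ± S.D.).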

A short description of series [2]: Selectivity index, ratio of IC50 for HEK293 cells to IC50 for Trypanosoma brucei brucei Lister 427. The conditions noted are these: human, read-out: Ratio IC50. The class given is toxicity. A digest of the protocol: (§2)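 Ratio of mammalian MTT IC50 (48 h) to T. brucei MTS IC50 (48 h), both from quadruplicate dose–response fits.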
A short description of series [3]: Selectivity index, ratio of IC50 for mouse RAW264.7 cells to IC50 for Trypanosoma brucei brucei Lister 427. The class given is toxicity. Conditions: read-out: Ratio IC50. A digest of the protocol: as §2

A value given as a limit tells only on which side of the number the result lay.

As for `CCS(=O)(=O)Nc1ccc(NC(=O)c2ccc(Cl)cc2)cc1Cl`, the IC50 in the series with HEK293 was more than 250 µM; with RAW264.7, more than 250 µM; in series [1], 19.1 µM. Further, the selectivity ratio in series [2] and in series [3] was more than 13 each time.
Turning to `O=C(Nc1ccc(NS(=O)(=O)C(F)(F)F)c(Cl)c1)c1ccc(Cl)cc1`, the IC50 in the series with HEK293 was 191 µM; with RAW264.7 it was 47.1 µM; in series [1] it was more than 62.5 µM. Moreover, the values for the selectivity ratio in series [2] and in series [3] were less than 4 and less than 1, respectively.
Consider `CS(=O)(=O)Nc1ccc(NC(=O)c2cccc(C(F)(F)F)c2)cc1F`, for which the IC50 is more than 250 µM with HEK293, 32.3 µM in the series with RAW264.7 and more than 62.5 µM in series [1]. Also, the selectivity ratio in series [3] was less than 1.
Turning to `CCS(=O)(=O)Nc1ccc(NC(=O)c2ccc(C#N)cc2)cc1C`, the IC50 in the series on HEK293 was more than 250 µM; with RAW264.7, 109 µM; in series [1], more than 62.5 µM. In addition, in series [3], the selectivity ratio is less than 2.
Consider `CCS(=O)(=O)Nc1ccc(NC(=O)c2cccc(C(F)(F)F)c2)cc1Cl`, for which the IC50 was 159 µM in the series with HEK293, 62.4 µM with RAW264.7 and 7.81 µM in series [1]. In addition, the selectivity ratio stood at 20 in series [2] and 8 in series [3].
With `Cc1cc(NC(=O)c2cccc(C(F)(F)F)c2)ccc1NS(=O)(=O)C(F)(F)F`, the IC50 in the series on HEK293 was 131 µM; in the series with RAW264.7, 8.72 µM; in series [1], 21.7 µM. The selectivity ratio in series [2] was 6; in series [3], less than 1.
As to `CS(=O)(=O)Nc1ccc(NC(=O)c2ccc(C#N)cc2)cc1Cl`, the IC50 with HEK293 was more than 250 µM; in the series with RAW264.7, more than 250 µM; in series [1], more than 62.5 µM.
With `O=C(Nc1ccc(NS(=O)(=O)C(F)(F)F)c(F)c1)c1ccc(Cl)c([N+](=O)[O-])c1`, the values for the IC50 (in the series with HEK293; in the series with RAW264.7; in series [1]) were 194 µM, 188 µM and 16.8 µM, respectively. Also, the values for the selectivity ratio in series [2] and in series [3] were 12 and 11, respectively.
Regarding `COc1cc(NC(=O)c2ccc(Cl)cc2)ccc1NS(=O)(=O)C(F)(F)F`, the results for the IC50 (with HEK293; with RAW264.7; in series [1]) were more than 250 µM, 108 µM and 45.6 µM, respectively. The values for the selectivity ratio in series [2] and in series [3] were more than 5 and 2, respectively.
Consider `CCS(=O)(=O)Nc1ccc(NC(=O)c2ccc(C#N)cc2)cc1Cl`, for which the half-maximal inhibitory concentration (IC50) is more than 250 µM with HEK293, 226 µM in the series with RAW264.7 and 38 µM in series [1]. Further, the figures for the selectivity ratio in series [2] and in series [3] were more than 7 and 6, respectively.
The corresponding values for `Cc1cc(NC(=O)c2ccc(Cl)cc2)ccc1NS(C)(=O)=O` are 50.3 µM, 69 µM, more than 62.5 µM, less than 1 and less than 2.
As for `CCS(=O)(=O)Nc1ccc(NC(=O)c2ccc(Cl)c([N+](=O)[O-])c2)cc1OC`, the IC50 was 63.6 µM with HEK293, 5.66 µM in the series on RAW264.7 and more than 62.5 µM in series [1]. For the same compound, the selectivity ratio in series [2] is less than 2; in series [3] it was less than 1.
The corresponding values for `COc1cc(NC(=O)c2ccc(Cl)c([N+](=O)[O-])c2)ccc1NS(=O)(=O)C(F)(F)F` are more than 250 µM, more than 250 µM, 14.1 µM, more than 18 and more than 18.
Turning to `CCS(=O)(=O)Nc1ccc(NC(=O)c2cccc(C(F)(F)F)c2)cc1C`, the IC50 came to 210 µM in the series on HEK293, 114 µM in the series on RAW264.7 and 35.3 µM in series [1]. For the same compound, the selectivity ratio in series [2] is 6; in series [3], 3.
Consider `CS(=O)(=O)Nc1ccc(NC(=O)c2ccc(Cl)cc2)cc1F`, for which the IC50 in the series with HEK293 is 216 µM; in the series with RAW264.7 it was 22.2 µM; in series [1], more than 62.5 µM. Besides, the selectivity ratio in series [2] is less than 4; in series [3], less than 1.
Take `CCS(=O)(=O)Nc1ccc(NC(=O)c2ccc(Cl)c([N+](=O)[O-])c2)cc1F`: the IC50 in the series with HEK293 is 83.7 µM; with RAW264.7, 198 µM; in series [1] it was 8.39 µM. Moreover, the selectivity ratio in series [2] amounted to 10; in series [3] it was 24.
Turning to `Cc1cc(NC(=O)c2ccc(Cl)c([N+](=O)[O-])c2)ccc1NS(C)(=O)=O`, the figures for the IC50 (in the series on HEK293; with RAW264.7; in series [1]) were 73.1 µM, 108 µM and 7.57 µM, respectively. Besides, the selectivity ratio in series [2] was 10; in series [3], 14.
Take `CS(=O)(=O)Nc1ccc(NC(=O)c2ccc(Cl)c([N+](=O)[O-])c2)cc1Cl`: the IC50 in the series with HEK293 was 204 µM; in the series with RAW264.7, 43.6 µM; in series [1], more than 62.5 µM. Moreover, the selectivity ratio in series [2] is less than 4; in series [3], less than 1.
Take `CCS(=O)(=O)Nc1ccc(NC(=O)c2cc(C(F)(F)F)cc(C(F)(F)F)c2)cc1F`: the IC50 in the series on HEK293 was more than 250 µM; with RAW264.7 it was more than 250 µM; in series [1], 8.78 µM. In addition, the selectivity ratio in series [2] and in series [3] was more than 28 throughout.
`CS(=O)(=O)Nc1ccc(NC(=O)c2ccc(C#N)cc2)cc1F`: the IC50 is more than 250 µM in the series with HEK293, more than 250 µM with RAW264.7 and more than 62.5 µM in series [1].
On to `Cc1cc(NC(=O)c2ccc(Cl)cc2)ccc1NS(=O)(=O)C(F)(F)F`, for which the results for the IC50 (with HEK293; in series [1]) were 200 µM and 37.2 µM, respectively. In addition, the results for the selectivity ratio in series [2] and in series [3] were 5 and 1, respectively.
As for `CCS(=O)(=O)Nc1ccc(NC(=O)c2cc(C(F)(F)F)cc(C(F)(F)F)c2)cc1C`, the IC50 came to 126 µM in the series on HEK293, 124 µM in the series with RAW264.7 and 12.5 µM in series [1]. Further, the selectivity ratio in series [2] and in series [3] was 10 in each case.
For the compound `Cc1cc(NC(=O)c2ccc(C#N)cc2)ccc1NS(C)(=O)=O`, the figures for the IC50 (in the series on HEK293; with RAW264.7; in series [1]) were 43.5 µM, 171 µM and more than 62.5 µM, respectively. The selectivity ratio in series [2] was less than 1; in series [3], less than 3.
As for `CCS(=O)(=O)Nc1ccc(NC(=O)c2cc(C(F)(F)F)cc(C(F)(F)F)c2)cc1Cl`, the figures for the IC50 (in the series on HEK293; in the series on RAW264.7; in series [1]) were 32.2 µM, 64.1 µM and 1.73 µM, respectively. Further, the selectivity ratio in series [2] was 19; in series [3] it was 37.
Regarding `CCS(=O)(=O)Nc1ccc(NC(=O)c2cc(C(F)(F)F)cc(C(F)(F)F)c2)cc1OC`, the IC50 in the series with HEK293 was more than 250 µM; in the series on RAW264.7, more than 250 µM; in series [1], 11.6 µM. Further, the selectivity ratio in series [2] and in series [3] was more than 22 in each case.
`CCS(=O)(=O)Nc1ccc(NC(=O)c2ccc(Cl)cc2)cc1OC`: the IC50 is more than 250 µM in the series with HEK293, 60.1 µM in the series on RAW264.7 and more than 62.5 µM in series [1]. In series [3], the selectivity ratio was less than 1.
Take `COc1cc(NC(=O)c2ccc(Cl)c([N+](=O)[O-])c2)ccc1NS(C)(=O)=O`: the IC50 was 164 µM in the series on HEK293, more than 250 µM in the series on RAW264.7 and more than 62.5 µM in series [1]. In addition, the selectivity ratio in series [2] was less than 3.
For the compound `O=C(Nc1ccc(NS(=O)(=O)C(F)(F)F)c(Cl)c1)c1cc(C(F)(F)F)cc(C(F)(F)F)c1`, the 50% inhibitory concentration (IC50) in the series on HEK293 is more than 250 µM; in the series with RAW264.7 it was 136 µM; in series [1], 47.4 µM. For the same compound, the selectivity ratio in series [2] was more than 5; in series [3] it was 3.
In the case of `Cc1cc(NC(=O)c2ccc(Cl)c([N+](=O)[O-])c2)ccc1NS(=O)(=O)C(F)(F)F`, the figures for the IC50 (in the series with HEK293; with RAW264.7; in series [1]) were more than 250 µM, 89.8 µM and more than 62.5 µM, respectively. In series [3], the selectivity ratio was less than 2.
The corresponding values for `COc1cc(NC(=O)c2ccc(Cl)cc2)ccc1NS(C)(=O)=O` are more than 250 µM, 70 µM, more than 62.5 µM and less than 2.
The corresponding values for `Cc1cc(NC(=O)c2ccc(C#N)cc2)ccc1NS(=O)(=O)C(F)(F)F` are more than 250 µM, 135 µM, more than 62.5 µM and less than 3.
As for `COc1cc(NC(=O)c2cc(C(F)(F)F)cc(C(F)(F)F)c2)ccc1NS(C)(=O)=O`, the IC50 in the series with HEK293 is 42 µM; with RAW264.7 it was more than 250 µM; in series [1] it was more than 62.5 µM. In addition, in series [2], the selectivity ratio is less than 1.
Regarding `COc1cc(NC(=O)c2ccc(C#N)cc2)ccc1NS(C)(=O)=O`, the IC50 was more than 250 µM in the series with HEK293, more than 250 µM with RAW264.7 and more than 62.5 µM in series [1].
With `COc1cc(NC(=O)c2cccc(C(F)(F)F)c2)ccc1NS(C)(=O)=O`, the results for the IC50 (in the series with HEK293; in the series with RAW264.7; in series [1]) were more than 250 µM, 84.8 µM and more than 62.5 µM, respectively. Further, the selectivity ratio in series [3] is less than 2.
Consider `CS(=O)(=O)Nc1ccc(NC(=O)c2cccc(C(F)(F)F)c2)cc1Cl`, for which the figures for the 50% inhibitory concentration (IC50) (in the series with HEK293; with RAW264.7; in series [1]) were more than 250 µM, more than 250 µM and more than 62.5 µM, respectively.
For `CCS(=O)(=O)Nc1ccc(NC(=O)c2ccc(C#N)cc2)cc1OC`, the IC50 in the series with HEK293 is more than 250 µM; with RAW264.7, 66.4 µM; in series [1], more than 62.5 µM. Also, the selectivity ratio in series [3] is less than 2.
For `COc1cc(NC(=O)c2cc(C(F)(F)F)cc(C(F)(F)F)c2)ccc1NS(=O)(=O)C(F)(F)F`, the values for the IC50 (in the series on HEK293; with RAW264.7; in series [1]) were more than 250 µM, more than 250 µM and more than 62.5 µM, respectively.

Usually IC50 stands for the concentration that inhibits the measured activity by half.
